Source: PubChem (several laboratories)
The list is not random: actives were taken first. Their share in the collection is about 3.9%.
HSF-1 act = increases HSF-1 driven luciferase reporter signal; NIH3T3-HGL HSF-1 luciferase reporter, MG132, 8 h; 100% = twice DMSO control signal; activation, % at 9 µM; hit rate 1.7% among 300,000; AID 504408;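 active = mean replicate activation of at least 50% with a set share of replicates each reaching 50%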
DNA FID counter-1 = fluorescent intercalator displacement, NS3 helicase counter-screen; hit rate 0.17% among 290,000; DNA fluorescent intercalator displacement, fluorescence; AID 1845; inhibition, % at 7.9 µM;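 note: higher means more ethidium bromide displaced from hairpin DNA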
HSF1 inh = HSF1 inhibition. NIH3T3-HGL HSE-luciferase, MG132-induced, luminescence 8 h; hits give low values. activity change, negative = inhibition, % at 7.5 µM (by protocol). hit rate 0.77% among 300,000. AID 2098;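 active = more than half of replicate wells show activity change below -50%, luminescence cut by over half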;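 note: luciferase reports HSF-1 transcriptional activity via heat shock element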
HSP90 refold inh = inhibitors of HSP90 luciferase refolding in rabbit reticulocyte lysate. hit rate 0.91% among 290,000. luciferase refolding luminescence, 3 h. inhibition, % at 5.6 µM;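 active = inhibition above the screen-wide mean plus 3 SD, computed separately per campaign, cut at about 16% in these data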;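 note: inhibitors lower the luminescence because luciferase stays unfolded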
HCV core dimer = HCV core protein dimerization inhibition. inhibition, % at 5 µM. TR-FRET GST/Flag-core106 dimerization, 1536-well. AID 1899. hit rate 0.33% among 300,000;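 active = inhibition above the mean of all tested compounds plus 3 SD, set per screening campaign, cut at about 45% in these data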
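Material: Tagged HCV core106 pair (GST and Flag) | Amount: GST-core106 13.5 nM, Flag-core106 17 nM | Medium: KF-containing HEPES buffer, pH 7.45, DTT, CHAPS, BSA | Reagent: Eu donor and XL665 acceptor anti-tag antibodies | Schedule: 4 h at 22.5 °C | Technique: Time-resolved FRET, ex 340 nm, em 617 and 671 nm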
NS3 helicase inh = inhibitors of Hepatitis C virus NS3 helicase; NS3 helicase DNA unwinding, Cy5 molecular beacon fluorescence; inhibition, % at 10.9 µM; hit rate 0.56% among 290,000;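 active = inhibition above the mean of all tested compounds plus 3 SD, set per campaign, cut at about 35% in these data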
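Test system: hepatitis C virus NS3 helicase domain fragment enzyme. Also added: annealed dual-labelled DNA beacon duplex, ATP-started. Timing: 60 min unwinding reaction at 25 °C after ATP addition. Technique: Cy5 fluorescence. Measure: % inhibition of unwinding.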
NS3 hel confirm = HCV NS3 helicase inhibition, confirmation assay; shares compounds with NS3 helicase inh; inhibition, % at 10.9 µM; AID 1943; hit rate 31% among 1,600; NS3 helicase DNA unwinding, Cy5 molecular beacon fluorescence;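 active = inhibition above the mean of all tested compounds plus 3 SD, cutoff set per campaign, cut at about 36% in these data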
DNA FID counter-2 = intercalator displacement, NS3 helicase counter-screen; DNA fluorescent intercalator displacement, fluorescence; shares compounds with NS3 helicase inh; hit rate 4% among 1,600; inhibition, % at 7.9 µM;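 note: higher means more displacement of ethidium bromide from the DNA hairpin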
FID counter DR = counter-screen for HCV NS3 helicase inhibitors: DNA intercalator displacement dose response | fluorescent intercalator displacement from DNA, fluorescence | IC50, µM | AID 2172 | 120 tested, under 10 active | shares compounds with NS3 helicase inh; call rule not given here
Large screens that a line does not name were inactive (follow-up assays come after a bar, where shown). Cut-off read from the data, not from the text of the source, unless noted: active = inhibition above about 37%; inactive = the rest.

COc1cc(/C=C2/SC(=S)N(Cc3ccccc3)C2=O)ccc1OCC(=O)O	NS3 helicase inh 37 | NS3 hel confirm inactive | DNA FID counter-2 inactive
CC(C)C(=O)Nc1ccc2c(c1)nc(CCN1CCCCC1)n2C	none
Cc1ccc2c(c1)NC(C(C)(C)C)CO2 (stereo unspecified)	NS3 helicase inh 85 | NS3 hel confirm inactive | DNA FID counter-2 inactive
CC/C(=N\NC(=O)c1ccc(N2CCCC2=O)cc1)c1ccccc1	none
O=C(C[C@H]1C(=O)N(C2CCCCC2)C[C@@H]1Cc1ccccc1)Nc1ccccc1	NS3 helicase inh 37 | NS3 hel confirm inactive | DNA FID counter-2 inactive
O=C(NCCc1ccccc1)C(c1ccc(F)cc1)N(C(=O)c1csnn1)C1CC1 (stereo unspecified)	none
CCOc1ccc(N(CC(=O)NCc2ccccc2Cl)S(=O)(=O)c2c(C)noc2C)cc1	NS3 helicase inh 40 | NS3 hel confirm inactive | DNA FID counter-2 inactive
Cc1ccc(NC(=O)CNCc2cccs2)c(Br)c1	none (no result: HCV core dimer)
c1ccc(OCc2nc3ccccc3[nH]2)cc1	none
COc1ccc(/C=C/c2nc3ccccc3c(=O)n2-c2cccc(C(=O)O)c2)cc1	NS3 helicase inh 41 | NS3 hel confirm inactive | DNA FID counter-2 inactive
Cc1ccc(/C=C/c2ccc3cccc(O)c3n2)s1	HSF-1 act 85, NS3 helicase inh 49 | NS3 hel confirm inactive | DNA FID counter-2 inactive
FC(F)(F)c1ccc(/C=N/N2CCN(Cc3cccc4ccccc34)CC2)cc1	none
O=C(/C=C\c1ccc(-c2ccccc2)o1)c1ccccc1	NS3 helicase inh 40 | NS3 hel confirm inactive | DNA FID counter-2 53
COc1ccc(N2Cc3ccc(C(=O)N/N=C\c4ccc(O)cc4O)cc3C2)cc1	HCV core dimer 68, NS3 helicase inh 40 | NS3 hel confirm inactive | DNA FID counter-2 inactive
O=C(c1ccccc1)n1nnc2ccccc21	none
CNc1ccc(Br)cc(C(=O)/C=C/c2cccc(OC)c2)c1=O	NS3 helicase inh 44 | NS3 hel confirm 54 | DNA FID counter-2 inactive | FID counter DR inactive
Cc1ccc(C(=O)/C=C/c2cc(Br)cc(Br)c2O)o1	HSF-1 act 89, NS3 helicase inh 37 | NS3 hel confirm 48 | DNA FID counter-2 inactive | FID counter DR inactive
COCCCn1c(=O)/c(=C\c2ccccc2OC(C)C)s/c1=C(/C#N)C(=O)Nc1ccc(C(=O)O)cc1	NS3 helicase inh 50 | NS3 hel confirm 58 | DNA FID counter-2 inactive
COc1cc(C(=O)N/N=C(\C)c2ccc(NC(=O)Cc3ccccc3)cc2)ccc1O	none (no result: HSF-1 act, HSF1 inh, HCV core dimer)
NC1=NC(c2ccc(Cl)cc2)n2c(nc3ccccc32)N1 (stereo unspecified)	none
O=C(NNC(=O)c1cc2ccccc2cc1O)Nc1ccccc1F	NS3 helicase inh 46 | NS3 hel confirm inactive | DNA FID counter-2 inactive
Cc1ncc(C[n+]2ccc(C)c(C)c2)c(N)n1	none (no result: DNA FID counter-1, HSP90 refold inh, NS3 helicase inh)
Nc1ccc2oc(-c3ccccc3Cl)cc(=O)c2c1O	none
COc1cc(CC(CC(=O)O)CC(C)OCc2ccccc2)cc(OC)c1 (stereo unspecified)	NS3 helicase inh 39 | NS3 hel confirm inactive | DNA FID counter-2 inactive
CCOc1ccccc1N1C(=O)CC(Nc2ccc(N3CCOCC3)cc2)C1=O (stereo unspecified)	NS3 helicase inh 42 | NS3 hel confirm inactive | DNA FID counter-2 inactive
CC1=C(C#N)C(=O)NC(=O)/C1=C\c1ccc(-c2ccc(C)cc2[N+](=O)[O-])o1	NS3 helicase inh 40 (no result: HCV core dimer) | NS3 hel confirm 63 | DNA FID counter-2 49
N#CC1=C(S)N(c2ccccc2)C(c2ccc(-c3ccccc3Cl)o2)NC1=O (stereo unspecified)	NS3 helicase inh 42.2 | NS3 hel confirm 51.1 | DNA FID counter-2 inactive
COC(=O)c1ccc(Cn2nnc3c(=O)[nH]c(C4CCCN(S(=O)(=O)c5cccc(Cl)c5)C4)nc32)cc1 (stereo unspecified)	NS3 helicase inh 38 | NS3 hel confirm inactive | DNA FID counter-2 inactive
CCc1c(C)c2cc(Cl)c(O)c(CN(CC)CC)c2oc1=O	NS3 helicase inh 49.2 | NS3 hel confirm inactive | DNA FID counter-2 inactive
COc1ccccc1N1CCN(c2nc3c(C)cccn3c(=O)c2C=O)CC1	none
O=C(NNC(=S)NCc1ccccc1)c1ccc(Br)cc1	none
COCCOC(=O)C1=C(C)NC(=O)NC1c1ccc(-c2cc(Cl)ccc2Cl)o1 (stereo unspecified)	NS3 helicase inh 42.9 | NS3 hel confirm inactive | DNA FID counter-2 inactive
COc1ccc(C(=O)O)cc1NC(=S)NC(=O)/C=C/c1ccc(C(C)C)cc1	NS3 helicase inh 43 | NS3 hel confirm 58 | DNA FID counter-2 inactive
CCNc1ccc(Br)cc(C(=O)/C=C/c2ccc3c(c2)OCO3)c1=O	HCV core dimer 58, NS3 helicase inh 47 | NS3 hel confirm 41 | DNA FID counter-2 inactive
Cc1noc(C)c1S(=O)(=O)N(CC(=O)NCCc1ccccc1)c1ccc(C(C)C)cc1	NS3 helicase inh 37 | NS3 hel confirm inactive | DNA FID counter-2 inactive
CC(=O)Nc1ccc(-c2csc(NC(=O)c3ccc(C)o3)n2)cc1	none
CNc1ccc(Br)cc(C(=O)/C=C/c2ccc(Cl)cc2Cl)c1=O	HSF-1 act inconclusive, NS3 helicase inh 38 | NS3 hel confirm 74 | DNA FID counter-2 inactive | FID counter DR inactive
COc1ccc2nc(SCCN(C)C)[nH]c2c1	none
CC(C)CNC(=O)C(=O)NCC1OCCN1S(=O)(=O)c1cccs1 (stereo unspecified)	none
Cc1ccc(S(=O)(=O)NN2C(=O)/C(=C/c3cccn3C)SC2=S)cc1	NS3 helicase inh 50 (no result: HSF-1 act, HSF1 inh) | NS3 hel confirm 60 | DNA FID counter-2 inactive
COC(=O)C1=C(C(=O)OC)[C@@H]2N(C)c3ccc(OC)cc3[C@@]23C[C@@H](C(=O)OC)N(C(=O)C2CCC2)C3=N1	none (no result: DNA FID counter-1, HSP90 refold inh, NS3 helicase inh)
COc1ccccc1-c1cc(C(=O)N2CCc3ccccc3C2)c2ccccc2n1	NS3 helicase inh 37 | NS3 hel confirm inactive | DNA FID counter-2 inactive
CCc1c(C)c2cc(Cl)c(O)c(CN(C)C)c2oc1=O	none
O=C(CC1SC(=O)N(c2ccccc2)C1=O)Nc1cccc2ccccc12 (stereo unspecified)	NS3 helicase inh 46 | NS3 hel confirm inactive | DNA FID counter-2 inactive
NS(=O)(=O)c1cccc(NC(=O)CC23CC4CC(C2)CC(CC(=O)Nc2cccc(S(N)(=O)=O)c2)(C4)C3)c1	none
Cc1ccc(C)n1N1C(=O)/C(=C\c2ccc(Cl)cc2)SC1=S	NS3 helicase inh 43 | NS3 hel confirm inactive | DNA FID counter-2 inactive
COc1ccc(-c2nc(NC(=O)C3=NN(c4cccc(C)c4)C(=O)CC3)sc2C)cc1	none
